Source: PubChem BioAssay (several laboratories)
CHT PAM = CHT positive allosteric modulators, primary screen, cell-based, membrane potential dye, choline EC20; High affinity choline transporter 1 (Homo sapiens), Q9GZV3; CHT-expressing cells; stronger effect = higher value; LV-AA mutant CHT in HEK293 cells; B-score at 10 µM; actives 0.49% (n = 310,000); AID 488977, 2010;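 active means initial fluorescence not abnormally high and integrated response B-score, plate-corrected, over 3 SD above library mean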
Target sequence (Q9GZV3 whole entry, looked up): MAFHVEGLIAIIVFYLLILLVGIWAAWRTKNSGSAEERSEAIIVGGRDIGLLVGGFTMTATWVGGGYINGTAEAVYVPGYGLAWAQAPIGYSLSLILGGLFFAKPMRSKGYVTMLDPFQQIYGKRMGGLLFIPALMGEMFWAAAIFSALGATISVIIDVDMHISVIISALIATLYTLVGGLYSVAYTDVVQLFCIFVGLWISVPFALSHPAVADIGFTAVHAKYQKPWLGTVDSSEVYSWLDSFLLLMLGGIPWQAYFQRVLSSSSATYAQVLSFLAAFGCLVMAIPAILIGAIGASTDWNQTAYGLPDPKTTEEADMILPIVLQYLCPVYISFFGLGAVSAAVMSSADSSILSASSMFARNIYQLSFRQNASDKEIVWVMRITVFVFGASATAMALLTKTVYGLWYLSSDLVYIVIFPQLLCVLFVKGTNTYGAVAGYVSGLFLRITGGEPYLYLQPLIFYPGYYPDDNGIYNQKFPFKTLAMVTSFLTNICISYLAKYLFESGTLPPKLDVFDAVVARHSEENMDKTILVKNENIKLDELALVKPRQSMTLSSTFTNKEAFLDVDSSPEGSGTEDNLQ
VLA-4 inh = inhibition in human VLA-4 binding assay, primary screen, VLA-4 allosteric modulator project, MLPCN library, flow cytometry, VLA-4 expressing cells; Integrin alpha-4 (Homo sapiens), P13612; AID 2557, 2010; ligand binding flow cytometry; inhibition, % (about 7 µM as worked out from the volumes in the protocol); actives 0.2% (n = 330,000); in the data active means inhibition above about 50%
T cell HTS = modulators of CD8 T cell-vesicle binding, primary screen, mouse 2C CD8+ T cells, flow cytometry; actives 0.068% (n = 330,000); 2C CD8+ T cell-vesicle binding; stronger effect = lower value; response (vesicle binding), % at 7 µM;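 active means response, share of CD8 T cells binding vesicles, and their 90th percentile fluorescence all below set limits, cut at about 80% in these data, passing the limit was not always enough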;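 further: values below 100% mean blocked vesicle binding to the CD8+ T cells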
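material = purified 2C TCR transgenic mouse naive CD8+ T cells | controls = Unloaded micro-vesicles (low), QL9 vesicles with 0.7% DMSO (high) | detection = cytometric PE anti-B7-1 and Alexa647 anti-CD8 signals after 1% paraformaldehyde fixation | incubation = binding step 1.5 h, 37 °C, antibody labelling 20 min, ice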
CHT block = inhibitors of human choline transporter CHT; AID 488975, 2010; High affinity choline transporter 1 (Homo sapiens), Q9GZV3; actives 0.86% (n = 310,000); B-score at 10 µM; CHT-expressing cells, membrane potential dye, choline response; stronger effect = lower value;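 active means B-score over 3 SD under the library average, and starting fluorescence ratio not unusually high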;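 further: choline stimulus applied at its EC90 after an EC20 pre-addition; B-score computed on integrated fluorescence ratio after choline addition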
CHT block conf = CHT inhibitors, confirmation, cell-based, membrane potential dye, duplicate | shares compounds with CHT block | CHT-expressing cells, choline membrane potential dye; LV-to-AA substituted CHT, HEK293 cells | CHT activity remaining % of control (stronger effect = lower value), % at 10 µM | actives 70% (n = 2,400) | AID 493221, 2011;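 active means choline transporter activity left, mean of duplicates at 10 µM, below buffer-only control mean minus 3 SD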;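 further: depolarization triggered by choline at its EC90 following an EC20 pre-addition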
HEK293 CHT ctr = membrane potential effects in parental HEK293, counter-screen for CHT inhibitor project, cell-based, membrane potential dye | shares compounds with CHT block | actives 4% (n = 2,400) | membrane potential ratio readout (active if shifted either direction beyond buffer ±3SD; no single direction) at 10 µM | AID 493222, 2011 | choline response; active = decrease or increase beyond buffer ±3SD;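 further: parental cells lack the transporter so any hit is non-specific; ratio is peak minus trough fluorescence over baseline after EC90 choline challenge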
Hits are given with their value; n = inactive; x = not tested or not shown. The list is not random: actives were taken first. Their share in the collection is about 1.5%.

SMILES | CHT PAM | VLA-4 inh | T cell HTS | CHT block | CHT block conf | HEK293 CHT ctr
N=c1n(CCO)c2ccccc2n1Cc1ccc(Cl)cc1 | n | n | n | n | x | x
COc1ccc(/C=C2/SC(=S)N(NS(=O)(=O)c3ccccc3)C2=O)cc1 | n | n | n | -4.95 | 45.3% | n
COc1ccc(NC(C)=O)cc1S(=O)(=O)NC1CCSc2ccccc21 (centres undefined) | n | n | n | n | x | x
CCN(CC)c1ccc(C2C3CCCCC3(O)CCN2CC(=O)N2CCCCC2)cc1 (centres undefined) | n | n | n | -5.9 | n | n
O=C(COC(=O)/C=C/c1ccc(F)cc1)Nc1ccc(S(=O)(=O)N2CCOCC2)cc1 | x | n | n | x | x | x
O=C(Nc1nc(-c2nc3ccccc3s2)cs1)C1CC1 | n | n | n | n | x | x
Nc1nc(Nc2ccc(Cl)cc2)c(NC=O)c(=O)[nH]1 | n | n | n | n | x | x
CCN(CC)CCCn1c2c(c(SCC(=O)Nc3nc4ccccc4s3)nc1=O)CCC2 | n | n | n | n | x | x
CCN(C(=O)c1nn(-c2ccc(OC)cc2)c(=O)c2c1c1ccccc1n2C)c1ccc(OC)cc1 | n | n | n | n | x | x
O=C(c1ccc(N2C(=O)C3CC=C(Cl)CC3C2=O)cc1)N1CCOCC1 (centres undefined) | n | n | n | n | x | x
COc1ccc(OC)c(C2=Nn3c(nnc3C3CCCCC3)SC2)c1 | n | n | n | n | x | x
C=C1C(=O)O[C@H]2C[C@]3(C)C([C@@H](OC(=O)/C(C)=C/C)[C@H]12)[C@](C)(O)CC[C@H]3O (some centres undefined) | n | n | n | n | x | x
Cc1ccc(N2NC(=O)/C(=C\c3cc4c(cc3[N+](=O)[O-])OCO4)C2=O)cc1C | n | n | n | -5 | 42% | n
COc1ccc(NC(=O)c2cc(-c3ccccn3)nc3ccccc23)cc1S(=O)(=O)N(C)C | x | n | n | x | x | x
O=C(NCCc1c[nH]c2ccccc12)C1CCC(=O)N(CCc2cccc(F)c2)C1 (centres undefined) | n | n | n | n | x | x
Cc1ccc(-c2nc3ncccc3o2)cc1NC(=O)c1ccccc1 | n | n | n | -6.67 | n | n
CN(C(=O)CC1C(=O)NCCN1Cc1cccc(F)c1F)C1CC(C)(C)NC(C)(C)C1 (centres undefined) | n | n | n | n | x | x
COc1ccc(-n2c(C)cc(C(=O)CSc3nnc(-c4ccoc4C)n3C)c2C)cc1 | n | n | n | -5.07 | 65.8% | n
COc1ccc2c(COC(=O)[C@H](C)NS(=O)(=O)c3ccccc3F)cc(=O)oc2c1 | x | n | n | x | x | x
Cc1cc(NCCCn2ccnc2)n2ncc(-c3ccc(Cl)cc3)c2n1 | n | n | n | -5.4 | 61% | n
CC(=O)NS(=O)(=O)c1ccc(NC(=S)NC(=O)CC(C)C)cc1 | n | n | n | n | x | x
N#Cc1c2c(c(Nc3ccccc3)n3c1nc1ccccc13)CCC2 | n | n | n | n | x | x
O=C(NCc1ccc2c(c1)OCO2)c1ccc(CSCc2ccc(Cl)cc2)o1 | n | n | n | n | x | x
Cc1csc(NC(=O)CSc2nc(C(C)C)nc3ccccc23)n1 | n | n | n | -5.9 | 60% | n
CC(C)Cn1c(=O)c2c(nc3n2CC(C)CN3Cc2ccccc2)n(C)c1=O (centres undefined) | n | n | n | n | x | x
SMILES | CHT PAM | VLA-4 inh | T cell HTS | CHT block | CHT block conf | HEK293 CHT ctr
NC(=O)CSc1nnc(-c2ccc(O)cc2)n1Cc1ccco1 | n | n | n | n | x | x
Oc1ccc(C=Nc2ccc(N3CCOCC3)cc2)c(O)c1 | n | n | n | n | x | x
CCCCCC(=O)c1ccc(O)cc1O | n | n | n | -6.1 | 54.9% | n
CC1CCN(S(=O)(=O)c2ccc3c(c2)N(CC(=O)NCCCN2CCCCC2C)C(=O)CS3)CC1 (centres undefined) | n | n | n | -5.5 | 44% | n
CCOc1ccc(N(CC(=O)N2CCN(c3ccc(F)cc3)CC2)S(=O)(=O)c2c(C)noc2C)cc1 | n | n | n | n | x | x
Cc1ccc(-n2c(O)c(/C=N/Nc3ccc(S(=O)(=O)N4CCOCC4)cc3[N+](=O)[O-])c3ccccc3c2=O)c(C)c1 | n | n | n | -5.1 | 27% | n
CCCOc1ccc(C(CC(=O)O)NC(=O)c2cccs2)cc1 (centres undefined) | n | n | n | n | x | x
Cc1ccc(C(C)C)c(OCC(=O)NS(=O)(=O)c2ccc(Cl)cc2)c1 | n | n | n | -6.4 | 14% | n
Cc1ccc(S(=O)(=O)N2CCC(C(=O)N3CCCC(C(F)(F)F)C3)CC2)cc1C (centres undefined) | n | n | n | n | x | x
CCCc1cc(=O)[nH]c(SCC(=O)c2cc(C)n(CCOC)c2C)n1 | n | n | n | n | x | x
CN(C)CCNC(=O)C(=O)NCC(c1ccc2c(c1)OCO2)N1CCN(c2ccc(F)cc2)CC1 (centres undefined) | n | n | n | -5.5 | 45.0% | n
CN(Cc1ccccc1)C(=O)COC(=O)c1cc(NS(=O)(=O)c2cccs2)ccc1O | n | n | n | -5.8 | n | n
COc1ccc(C(C)=O)cc1Cn1cnc2c(cnn2C)c1=O | n | n | n | n | x | x
O=C(NC1CCCCCCC1)c1ccc(S(=O)(=O)N2CCCC2)cc1 | n | n | n | -11 | 44% | n
OC1(CNCc2cn[nH]c2-c2cc3ccccc3o2)CCCCC1 | n | n | n | n | x | x
O=C(Nc1ccc(-n2cnnn2)cc1)C1CCCN1C(=O)NC1CCCCC1 (centres undefined) | n | n | n | n | x | x
CC1CCC(NC(=O)c2cccc(S(=O)(=O)N3CCN(C)CC3)c2)CC1 (centres undefined) | n | n | n | -13 | 9.1% | n
CC(=O)OC1CC2(C)/C(=N\O)CCC2C2CCc3cc(O)ccc3C12 (centres undefined) | n | n | n | -11.1 | 3.2% | n
COC(=O)CCCCCN1C(=O)NC(C2CC2)C(C(=O)OCc2ccccc2)=C1C (centres undefined) | n | n | n | -5.37 | 65.2% | n
CCn1c(SCc2nc(-c3ccccc3)no2)nnc1-c1cccs1 | n | n | n | -5.5 | 47% | n
O=S(Cc1ccccc1)CC(O)(c1ccccc1)c1ccccc1 (centres undefined) | n | n | n | -5.12 | n | n
CS(=O)(=O)N(CC(O)Cn1c2ccccc2c2ccccc21)c1ccccc1 (centres undefined) | n | n | n | n | n | n
N#CC(c1ccccc1)c1ccc2c(C(F)(F)F)cc(C(F)(F)F)nc2n1 (centres undefined) | n | n | n | -5.5 | n | n
COCCNC(=O)C(c1ccc(C)o1)N(C(=O)C(=O)NC1CCCCC1)c1ccc(F)cc1 (centres undefined) | n | n | n | n | x | x
